Test [1] has as its system Mus musculus. As to the kind of experiment: Antagonism of apomorphine induced swimming was determined in female swiss -Webster mice after (po) administration of 10 mg/kg. It counts as functional. Summed up: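 Female Swiss-Webster mice (~20 g), food-deprived ~24 h, N = 20 per group; oral dosing in 0.5% w/w hydroxypropylmethylcellulose with 0.1% w/w Tween 80 in water. Apomorphine given; mice placed in a circular tank (5.5 cm water, room temperature) with marks 180° apart. Each 180° swim counted, observed via overhead mirrors; group score derived from swim counts.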

For test [2], the system named is Mus musculus. In words: Antagonism of apomorphine induced climbing was determined in female swiss -Webster mice after (ip) administration of 20 mg/kg. It counts as functional. Summed up: (§1)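 Female Swiss-Webster mice (about 20 g) were fasted about 24 h, then given test compound or vehicle ip or po (N = 20 per group). Vehicle was 0.5% w/w hydroxypropylmethylcellulose with 0.1% w/w Tween 80 in water. After 30 min, mice received apomorphine HCl 1.25 mg/kg sc. At 13 min, each mouse was watched for 1 min; score was mean of highest and lowest rung of 27. Groups were compared with vehicle by Student's t-test.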

Test [3] concerns Mus musculus. As to the kind of experiment: Antagonism of apomorphine induced swimming was determined in female swiss -Wbster mice after (po) administration of 40 mg/kg. It counts as functional.
Test [4] deals with Mus musculus. As to the kind of experiment: Antagonism of apomorphine induced swimming was determined in female swiss -Wbster mice after (po) administration of 80 mg/kg. The class given is functional.
The nature of test [5]: Number of animals showing dyskinesias was determined in haloperidol sensitized 11 cebus monkeys after (po) administration of 40 mg/kg. It counts as functional. Summed up: (§2)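 Adult male and female Cebus monkeys sensitized with haloperidol 1 mg/kg po weekly until dyskinetic reactions appeared. Drug given orally (2 mL/kg) in 0.5% w/w hydroxypropylmethylcellulose with 0.1% w/w Tween 80, at least 2 weeks between treatments. Two observers watched continuously for 6–7 h, logging reaction type and severity every 30 min. Score is the number of monkeys with dyskinesias over the number tested.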

Test [6] has as its system Mus musculus. As to the kind of experiment: Antagonism of apomorphine induced swimming was determined in female swiss -Wbster mice after (po) administration of 20 mg/kg. It counts as functional.
Test [7] has as its system Mus musculus. As to the kind of experiment: Antagonism of apomorphine induced climbing was determined in female swiss -Webster mice after (ip) administration of 80 mg/kg. The class given is functional. Summed up: as §1
Test [8] can be described thus: Number of animals showing dyskinesias was determined in haloperidol sensitized 13 cebus monkeys after (po) administration of 10 mg/kg. It counts as functional. Summed up: as §2
The nature of test [9]: Number of animals showing dyskinesias was determined in haloperidol sensitized 13 cebus monkeys after (po) administration of 20 mg/kg. The class given is functional. Summed up:
as §2

Test [10] concerns Mus musculus. In words: Antagonism of apomorphine induced climbing was determined in female swiss -Webster mice after (ip) administration of 40 mg/kg. It counts as functional. Summed up:
as §1

Test [11] has as its system Mus musculus. In words: Antagonism of apomorphine induced climbing was determined in female swiss -Webster mice after (ip) administration of 10 mg/kg. The class given is functional. Summed up: as §1
The subject of test [12] is Mus musculus. In words: Antagonism of apomorphine induced climbing was determined in female swiss -Wbster mice after (po) administration of 40 mg/kg. It counts as functional. Summed up:
as §1

In test [13] the test system is Mus musculus. As to the kind of experiment: Antagonism of apomorphine induced climbing was determined in female swiss -Wbster mice after (po) administration of 20 mg/kg. The class given is functional. Summed up:
as §1

Test [14] in a line: Number of animals showing dyskinesias was determined in haloperidol sensitized 2 cebus monkeys after (po) administration of 20 mg/kg. It counts as functional. Summed up: (§3)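 Adult female and male Cebus monkeys sensitized with oral haloperidol 1 mg/kg once per week until dyskinetic reactions occurred. Test drug given orally (2 mL/kg) in 0.5% w/w hydroxypropylmethylcellulose with 0.1% w/w Tween 80 in distilled water, at least 2 weeks between treatments. Two observers watched continuously for 6-7 h, recording reaction type and severity every 30 min. Score is monkeys with dyskinesias/monkeys tested.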

Test [15] concerns Mus musculus. As to the kind of experiment: Antagonism of apomorphine induced climbing was determined in female swiss -Wbster mice after (ip) administration of 40 mg/kg. The class given is functional. Summed up: as §1
In test [16] the test system is Mus musculus. As to the kind of experiment: Antagonism of apomorphine induced climbing was determined in female swiss -Wbster mice after (ip) administration of 10 mg/kg. The class given is functional. Summed up: as §1
For test [17], the system named is Mus musculus. As to the kind of experiment: Antagonism of apomorphine induced climbing was determined in female swiss -Wbster mice after (po) administration of 80 mg/kg. It counts as functional. Summed up: as §1
Test [18] has as its system Mus musculus. In words: Antagonism of apomorphine induced climbing was determined in female swiss -Wbster mice after (ip) administration of 80 mg/kg. The class given is functional. Summed up:
as §1

Test [19] in a line: Number of animals showing dyskinesias was determined in haloperidol sensitized 4 cebus monkeys after (po) administration of 40 mg/kg. The class given is functional. Summed up:
as §3

Test [20] has as its target D(2) dopamine receptor (Rattus norvegicus) (UniProt P61169). As to the kind of experiment: Binding affinity at dopamine receptor D2 from rat by spiropiperidone displacement. Summed up:
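D2 receptor binding was read as % displacement of spiropiperidone, with test compound at 1000 nM unless stated otherwise. IC50 values used at least five concentrations per compound in triplicate. Each value is the mean of two replicate experiments differing by 5% or less.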

In test [21] the test system is Mus musculus. As to the kind of experiment: Antagonism of apomorphine induced climbing was determined in female swiss -Wbster mice after (ip) administration of 20 mg/kg. The class given is functional. Summed up: as §1
Test [22] is described as follows: Number of animals showing dyskinesias was determined in haloperidol sensitized 12 cebus monkeys after (po) administration of 80 mg/kg. The class given is functional. Summed up: as §3
In another test the target is D(2) dopamine receptor (Rattus norvegicus, UniProt P61169). As to the kind of experiment: Inhibition of spiropiperidone binding at dopamine receptor D2 of rat.
In test [23] the test system is Mus musculus. In words: Antagonism of apomorphine induced swimming was determined in female swiss -Webster mice after (ip) administration of 40 mg/kg. It counts as functional.
Test [24] in a line: Number of animals showing dyskinesias was determined in haloperidol sensitized 5 cebus monkeys after (po) administration of 5 mg/kg. The class given is functional. Summed up: as §3
The test system of test [25] is Mus musculus. In words: Antagonism of apomorphine induced swimming was determined in female swiss -Webster mice after (ip) administration of 20 mg/kg. The class given is functional.
Test [26] relates to Mus musculus. In words: Antagonism of apomorphine induced swimming was determined in female swiss -Webster mice after (ip) administration of 10 mg/kg. The class given is functional.
Test [27] has as its system Mus musculus. As to the kind of experiment: Antagonism of apomorphine induced climbing was determined in female swiss -Webster mice after (ip) administration of 5 mg/kg. The class given is functional. Summed up:
as §1

Test [28] can be described thus: Number of animals showing dyskinesias was determined in haloperidol sensitized 5 cebus monkeys after (po) administration of 20 mg/kg; 5/5. It counts as functional. Summed up: as §3
Test [29] has as its system Mus musculus. In words: Antagonism of apomorphine induced swimming was determined in female swiss -Webster mice after (ip) administration of 5 mg/kg. The class given is functional.
Test [30] concerns Mus musculus. In words: Antagonism of apomorphine induced swimming was determined in female swiss -Webster mice after (po) administration of 40 mg/kg. It counts as functional.
Test [31] concerns Mus musculus. In words: Antagonism of apomorphine induced swimming was determined in female swiss -Webster mice after (po) administration of 20 mg/kg. It counts as functional.
The subject of test [32] is Mus musculus. As to the kind of experiment: Antagonism of apomorphine induced swimming was determined in female swiss -Webster mice after (po) administration of 80 mg/kg. It counts as functional.

D(2) dopamine receptor, sequence (P61169 whole entry): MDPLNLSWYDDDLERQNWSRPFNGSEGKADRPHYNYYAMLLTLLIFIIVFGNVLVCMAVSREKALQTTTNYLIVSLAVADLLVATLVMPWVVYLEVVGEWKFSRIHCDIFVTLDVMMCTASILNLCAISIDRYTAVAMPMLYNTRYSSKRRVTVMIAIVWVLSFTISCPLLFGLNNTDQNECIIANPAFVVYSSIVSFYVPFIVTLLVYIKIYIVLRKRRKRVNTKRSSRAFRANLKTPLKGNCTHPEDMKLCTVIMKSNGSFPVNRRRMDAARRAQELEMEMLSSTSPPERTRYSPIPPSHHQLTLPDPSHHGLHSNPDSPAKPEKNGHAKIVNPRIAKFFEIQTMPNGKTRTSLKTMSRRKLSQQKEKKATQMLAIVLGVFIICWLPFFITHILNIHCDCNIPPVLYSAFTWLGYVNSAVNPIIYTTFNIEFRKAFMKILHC
D(2) dopamine receptor (Rattus norvegicus), sequence (P61169 whole entry): as above

`CN1CCN(C2=Nc3cc(Cl)ccc3Nc3ccccc32)CC1` [CLOZAPINE]: the Activity with Mus musculus [1] was 4; in the test on Mus musculus [2], 19; in the test with Mus musculus [3] it was above 13; in the test on Mus musculus [4], above 15; in the test with Mus musculus [6], 3; with Mus musculus [7], above 0. The Activity was above 5 with Mus musculus [10] and 23 with Mus musculus [11]. The No of monkeys in test [5], in test [8] and in [9] was 0 throughout.

In the case of `OCCOCCN1CCN(C2=Nc3cc(Cl)ccc3Sc3ccccc32)CC1`, the Activity in the test with Mus musculus [12] came out at 24; with Mus musculus [13], 25; with Mus musculus [3], 1; in the test with Mus musculus [15], 8; with Mus musculus [4], 1; with Mus musculus [16], 20. The Activity in the test on Mus musculus [17] was 16; with Mus musculus [18], 0; with Mus musculus [6], 1; in the test on Mus musculus [21], 12. The No of monkeys in test [14], in test [19] and in [22] was 0 throughout. The % displacement of spiropiperidone in [20] was 58%.

What is called IC50 is the concentration needed to halve the response being measured. Consider `COCC(CCN1CCN(C2=Nc3ccccc3Sc3ccccc32)CC1)OC` (stereo not given), for which the Activity was 0 with Mus musculus [2]; 32 in the test with Mus musculus [23]; 20 in the test with Mus musculus [25]; 8 in the test on Mus musculus [26]; 21 in the test with Mus musculus [27]; 2 in the test with Mus musculus [29]. The values for the Activity in the test with Mus musculus [10] and in the test with Mus musculus [11] were 0 and 5, respectively. Also, the IC50 at D(2) dopamine receptor was found to be 0.293 µM. Further, the values for the No of monkeys in test [24] and in test [28] were 0 and 5, respectively.

Take `CN1CCN(C2=Nc3ccc(F)cc3Sc3ccccc32)CC1`: the Activity with Mus musculus [1] is 1; in the test on Mus musculus [30] it was 3; in the test on Mus musculus [15] it was 5; in the test on Mus musculus [16] it was 18; with Mus musculus [18], 1; with Mus musculus [21] it was 13. Also, the Activity in the test on Mus musculus [31] stood at 2; in the test with Mus musculus [32], 9. On D(2) dopamine receptor, this compound displayed an IC50 of 0.963 µM.

For the origin of these results see ChEMBL document CHEMBL1134337, “Behavioral approach to nondyskinetic dopamine antagonists: identification of seroquel” (J Med Chem, 2001).
